Experimental findings from ChEMBL document CHEMBL1151204, “Hypoglycemic effect and antioxidant potential of kaempferol-3,7-O-(alpha)-dirhamnoside from Bauhinia forficata leaves” (J Nat Prod, 2004) are described below.

Calls of active or inactive are those of the source. No cut-off for these calls is given here.

The subject of assay [1] is Rattus norvegicus. Kind of assay: Hypoglycemic activity in diabetic 16 hrs fasted Wistar rat assessed as reduction in alloxan-induced serum glucose level at 200 mg/kg, po after 2 hrs by glucose oxidase method. In kind it is functional. A digest of the protocol: (§1)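 Male Wistar rats, 160–190 g. Alloxan monohydrate 60 mg/kg i.v. in 0.9% NaCl given after an overnight fast. Rats with serum glucose 25–30.5 mmol/L at 72 h were fasted and randomized to diabetic, vehicle (0.5 mL 1% EtOH–H2O) or compound groups. Compound given by oral gavage. Retro-orbital serum glucose by glucose oxidase at 0, 1, 2 and 3 h. Mean ± SEM, n = 6 in duplicate, compared with 0 h.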

Assay [2] has as its system Rattus norvegicus. Kind of assay: Hypoglycemic activity in diabetic 16 hrs fasted Wistar rat assessed as reduction in alloxan-induced serum glucose level at 50 mg/kg, po after 1 hr by glucose oxidase method. In kind it is functional. The procedure, abridged: as §1
Assay [3] has as its system Rattus norvegicus. Kind of assay: Hypoglycemic activity in diabetic 16 hrs fasted Wistar rat assessed as reduction in alloxan-induced serum glucose level at 100 mg/kg, po after 2 hrs by glucose oxidase method. In kind it is functional. The procedure, abridged:
as §1

In assay [4] the test system is Rattus norvegicus. Kind of assay: Hypoglycemic activity in normal 16 hrs fasted Wistar rat assessed as reduction in serum glucose level at 50 mg/kg, po after 1 hr by glucose oxidase method. Type of assay: functional. The procedure, abridged:
(§2)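 Male Wistar rats, 160–190 g, fasted ≥16 h with free water. Groups: control, vehicle (0.5 mL 1% EtOH–H2O) and compound by oral gavage. Retro-orbital blood drawn and centrifuged; serum glucose by glucose oxidase at 0, 1, 2 and 3 h. Mean ± SEM, n = 6 in duplicate, compared with the 0 h value.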

Assay [5] has as its system Rattus norvegicus. Kind of assay: Hypoglycemic activity in normal 16 hrs fasted Wistar rat assessed as reduction in serum glucose level at 100 mg/kg, po after 3 hrs by glucose oxidase method. Type of assay: functional. The procedure, abridged:
as §2

Assay [6] concerns Rattus norvegicus. Kind of assay: Hypoglycemic activity in normal 16 hrs fasted Wistar rat assessed as reduction in serum glucose level at 200 mg/kg, po after 3 hrs by glucose oxidase method. Type of assay: functional. The procedure, abridged:
as §2

The test system of assay [7] is Rattus norvegicus. Kind of assay: Hypoglycemic activity in 16 hrs fasted Wistar rat assessed as reduction in serum glucose level at 100 mg/kg, po measured after 90 mins of glucose challenge by oral glucose tolerance test. In kind it is functional. The procedure, abridged: (§3)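 Male Wistar rats, 160–190 g, fasted ≥16 h with water allowed. Oral gavage of glucose 4 g/kg alone or with compound 100 mg/kg. Controls: untreated rats and tolbutamide 100 mg/kg. Blood drawn from the retro-orbital plexus before and at 30, 60, 90 and 180 min after the load. Serum glucose by glucose oxidase; mean ± SEM, n = 3 in duplicate.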

Assay [8] concerns Rattus norvegicus. In words: Hypoglycemic activity in diabetic 16 hrs fasted Wistar rat assessed as reduction in alloxan-induced serum glucose level at 100 mg/kg, po after 1 hr by glucose oxidase method. Type of assay: functional. The procedure, abridged:
as §1

A short description of assay [9]: Antioxidant activity in asolectin liposome assessed as inhibition of ascorbyl radical-induced lipid peroxidation by TBARS assay. In kind it is functional. A digest of the protocol:
(§4)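 Egg-yolk phosphatidylcholine or soybean asolectin bilayer liposomes made by cholate/deoxycholate solubilisation then dialysis; lipid 12.5 mg/mL. Ascorbyl-radical peroxidation started with 25 µM FeSO4 plus 500 µM ascorbate. TBARS read with extinction coefficient 1.56 × 10^5 M-1 cm-1; IC50 derived; mean ± SEM, n = 3 in duplicate.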

In assay [10] the test system is Rattus norvegicus. In words: Hypoglycemic activity in 16 hrs fasted Wistar rat assessed as reduction in serum glucose level at 100 mg/kg, po measured after 180 mins of glucose challenge by oral glucose tolerance test. In kind it is functional. A digest of the protocol: as §3
Assay [11] is described as follows: Antioxidant activity in 1-alpha-phosphatidylcholine liposome assessed as inhibition of ascorbyl radical-induced lipid peroxidation by TBARS assay. In kind it is functional. The procedure, abridged: as §4
In assay [12] the test system is Rattus norvegicus. Kind of assay: Hypoglycemic activity in diabetic 16 hrs fasted Wistar rat assessed as reduction in alloxan-induced serum glucose level at 50 mg/kg, po after 2 hrs by glucose oxidase method. Type of assay: functional. The procedure, abridged:
as §1

For assay [13], the system named is Lung. In words: Antioxidant activity in Wistar rat lung assessed as half maximal inhibition of myeloperoxidase. In kind it is functional, tissue-based. A digest of the protocol:
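Enzyme source: rat lung homogenised in ice-cold phosphate buffer. Activity was read as the slope of absorbance at 450 nm with o-dianisidine-2HCl and H2O2 and converted to units against a standard curve of commercial enzyme. Each concentration point was monitored kinetically, and the concentration giving half-maximal inhibition (K0.5) was taken from the inhibition curve.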

Assay [14] concerns Rattus norvegicus. Kind of assay: Hypoglycemic activity in normal 16 hrs fasted Wistar rat assessed as reduction in serum glucose level at 100 mg/kg, po after 2 hrs by glucose oxidase method. In kind it is functional. The procedure, abridged:
as §2

Assay [15] has as its system Rattus norvegicus. Kind of assay: Hypoglycemic activity in diabetic 16 hrs fasted Wistar rat assessed as reduction in alloxan-induced serum glucose level at 100 mg/kg, po after 3 hrs by glucose oxidase method. Type of assay: functional. A digest of the protocol: as §1
For assay [16], the system named is Rattus norvegicus. In words: Hypoglycemic activity in normal 16 hrs fasted Wistar rat assessed as reduction in serum glucose level at 200 mg/kg, po after 2 hrs by glucose oxidase method. Type of assay: functional. The procedure, abridged:
as §2

For assay [17], the system named is Rattus norvegicus. Kind of assay: Hypoglycemic activity in normal 16 hrs fasted Wistar rat assessed as reduction in serum glucose level at 100 mg/kg, po after 1 hr by glucose oxidase method. In kind it is functional. A digest of the protocol: as §2
The subject of assay [18] is Rattus norvegicus. In words: Hypoglycemic activity in 16 hrs fasted Wistar rat assessed as reduction in serum glucose level at 100 mg/kg, po measured after 60 mins of glucose challenge by oral glucose tolerance test. In kind it is functional. The procedure, abridged:
as §3

Assay [19] deals with Rattus norvegicus. In words: Hypoglycemic activity in normal 16 hrs fasted Wistar rat assessed as reduction in serum glucose level at 200 mg/kg, po after 1 hr by glucose oxidase method. Type of assay: functional. A digest of the protocol: as §2
Assay [20] relates to Lung. Kind of assay: Antioxidant activity in Wistar rat lung assessed as maximal inhibition of myeloperoxidase at 400 uM.
In assay [21] the test system is Liver microsomes. In words: Antioxidant activity in Wistar rat liver microsomes assessed as inhibition of ascorbyl radical-induced lipid peroxidation by TBARS assay. Type of assay: functional, Microsome. The procedure, abridged:
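Microsomes from male Wistar rat liver, isolated by differential centrifugation with calcium aggregation and stored at -70 °C; protein by Lowry, fixed at 2 mg/mL. Ascorbyl-radical peroxidation started with 25 µM FeSO4 plus 500 µM ascorbate. TBARS read with extinction coefficient 1.56 × 10^5 M-1 cm-1; IC50 derived; mean ± SEM, n = 3 in duplicate.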
On the technique in general: Liver microsomes are a subcellular fraction often used to study metabolism.

For assay [22], the system named is Radical scavenging activity. In words: Antioxidant activity assessed as DPPH radical scavenging activity. In kind it is functional. The procedure, abridged:
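DPPH in EtOH, 200 μM, in the medium; radical loss read as absorbance decrease at 515 nm.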
On the technique in general: Loss of DPPH colour is used to gauge radical scavenging.

For assay [23], the system named is Rattus norvegicus. Kind of assay: Hypoglycemic activity in normal 16 hrs fasted Wistar rat assessed as reduction in serum glucose level at 50 mg/kg, po after 3 hrs by glucose oxidase method. In kind it is functional. A digest of the protocol:
as §2

In assay [24] the test system is Liver microsomes. Kind of assay: Antioxidant activity in Wistar rat liver microsomes assessed as inhibition of hydroxyl radical-induced lipid peroxidation by TBARS assay. Type of assay: functional, Microsome. A digest of the protocol:
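Male Wistar rat liver microsomes, isolated by differential centrifugation with calcium aggregation and stored at -70 °C, at 2 mg protein/mL in 0.1 M KH2PO4 pH 7.4. Hydroxyl-radical peroxidation started with 25 µM FeCl2, 2.8 mM H2O2 and 100 µM sodium ascorbate. TBARS read with extinction coefficient 1.56 × 10^5 M-1 cm-1; IC50 derived; mean ± SEM, n = 3 in duplicate.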

The test system of assay [25] is Rattus norvegicus. Kind of assay: Hypoglycemic activity in 16 hrs fasted Wistar rat assessed as reduction in serum glucose level at 100 mg/kg, po measured after 30 mins of glucose challenge by oral glucose tolerance test. In kind it is functional. The procedure, abridged:
as §3

The test system of assay [26] is Rattus norvegicus. In words: Hypoglycemic activity in normal 16 hrs fasted Wistar rat assessed as reduction in serum glucose level at 50 mg/kg, po after 2 hrs by glucose oxidase method. In kind it is functional. A digest of the protocol: as §2
Assay [27] concerns Rattus norvegicus. In words: Hypoglycemic activity in diabetic 16 hrs fasted Wistar rat assessed as reduction in alloxan-induced serum glucose level at 50 mg/kg, po after 3 hrs by glucose oxidase method. In kind it is functional. A digest of the protocol: as §1
For assay [28], the system named is Rattus norvegicus. Kind of assay: Hypoglycemic activity in diabetic 16 hrs fasted Wistar rat assessed as reduction in alloxan-induced serum glucose level at 200 mg/kg, po after 1 hr by glucose oxidase method. Type of assay: functional. A digest of the protocol:
as §1

Assay [29] relates to Rattus norvegicus. In words: Hypoglycemic activity in diabetic 16 hrs fasted Wistar rat assessed as reduction in alloxan-induced serum glucose level at 200 mg/kg, po after 3 hrs by glucose oxidase method. Type of assay: functional. The procedure, abridged: as §1

One may read the IC50 as the point on the concentration scale where inhibition reaches its midpoint. With `C[C@@H]1O[C@@H](Oc2cc(O)c3c(=O)c(O[C@@H]4O[C@@H](C)[C@H](O)[C@@H](O)[C@H]4O)c(-c4ccc(O)cc4)oc3c2)[C@H](O)[C@H](O)[C@H]1O` [KAEMPFERITRIN], the Activity in the assay with Rattus norvegicus [1] was found to be 22.2 mmol/L; with Rattus norvegicus [2], 23.5 mmol/L; in the assay with Rattus norvegicus [3], 24 mmol/L; with Rattus norvegicus [4] it was 5.5 mmol/L; with Rattus norvegicus [5], 6.2 mmol/L; with Rattus norvegicus [6], 5.1 mmol/L. In addition, the Activity in the assay with Rattus norvegicus [7] was found to be 8.2 mmol/L; in the assay with Rattus norvegicus [8] it was 24.3 mmol/L; in the assay with Rattus norvegicus [10] it was 6.7 mmol/L; in the assay on Rattus norvegicus [12], 25.2 mmol/L; with Rattus norvegicus [14] it was 5.5 mmol/L; in the assay on Rattus norvegicus [15], 24 mmol/L. Also, the Activity in the assay on Rattus norvegicus [16] stood at 5 mmol/L; in the assay with Rattus norvegicus [17] it was 5.4 mmol/L; in the assay with Rattus norvegicus [18], 8.8 mmol/L; in the assay with Rattus norvegicus [19] it was 4.5 mmol/L; in the assay with Rattus norvegicus [23], 6.2 mmol/L; in the assay with Rattus norvegicus [25], 9.5 mmol/L. For the same compound, the Activity in the assay with Rattus norvegicus [26] turned out to be 5.9 mmol/L; in the assay with Rattus norvegicus [27], 25.3 mmol/L; in the assay on Rattus norvegicus [28] it was 22.4 mmol/L; with Rattus norvegicus [29], 22.4 mmol/L. The IC50 in assay [9] turned out to be 223 µM; in assay [11], 112 µM; in the assay on Liver microsomes [21], 320 µM; in assay [22] it was 84 µM; in the assay on Liver microsomes [24], 85 µM. In the assay on Lung [13], the K was determined as 86 µM. The outcome in the assay with Lung [20] was Active.

Take `O=c1c(O)c(-c2ccc(O)c(O)c2)oc2cc(O)cc(O)c12` [QUERCETIN]: the IC50 in [9] turned out to be 80 µM; in assay [11], 80 µM; in the assay on Liver microsomes [21] it was 125 µM; in the assay with Liver microsomes [24], 7.5 µM.

Turning to `CCCCNC(=O)NS(=O)(=O)c1ccc(C)cc1` [TOLBUTAMIDE], the Activity in the assay with Rattus norvegicus [7] came to 5.9 mmol/L; in the assay on Rattus norvegicus [10], 5.2 mmol/L; in the assay on Rattus norvegicus [18], 6.3 mmol/L; in the assay on Rattus norvegicus [25], 7.8 mmol/L.
